Laboratory results as given in PubChem BioAssay AID463171 (The Scripps Research Institute Molecular Screening Center, 2010).
Activity calls are given as the source filed them.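 Rule for the calls: active = p27 reporter light at least 10 times the solvent-only level, showing blocked p27 breakdown; inactive = ratio under 10.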

Target: Cyclin-dependent kinase inhibitor 1B (Homo sapiens) (UniProt P46527)
Assay: inhibitors of p27 turnover in HeLa cells, late-stage follow-up, counter-screen for Wee1 degradation inhibitor project, cell-based, luminescence, p27-luciferase fusion, powder samples (AID 463171)
Conditions: HeLa p27-luciferase fusion stability, at 0.1 µM, active compounds read high
Method in brief: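 system = HeLa cells with p27-luciferase fusion reporter | schedule = compound exposure 20 h at 37 °C, cells 48 h post-transfection | measured by = Brite-lite luminescence | measure = mean fold change in luminescence relative to DMSO vehicle wells | control set = DMSO vehicle wells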

Sequence of Cyclin-dependent kinase inhibitor 1B (Homo sapiens) (P46527 whole entry, looked up, the tested form may be a part): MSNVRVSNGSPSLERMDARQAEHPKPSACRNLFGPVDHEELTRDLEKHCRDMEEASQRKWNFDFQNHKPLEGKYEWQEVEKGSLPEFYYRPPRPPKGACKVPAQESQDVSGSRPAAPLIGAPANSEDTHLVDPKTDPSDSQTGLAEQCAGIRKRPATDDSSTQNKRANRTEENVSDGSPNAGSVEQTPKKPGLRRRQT

fold change | Structure (SMILES)
4.61 (inactive) | O=[N+]([O-])c1cccc2[nH]c(CNc3nc(N4CCOCC4)nc4c3ncn4-c3ccsc3)nc12
3.13 (inactive) | c1ccc2[nH]c(CNc3nc(N4CCOCC4)nc4c3ncn4-c3ccsc3)nc2c1
